# STAT3 activator: increases IL-6 driven STAT3 reporter signal; activation (% of control), % at 5.6 µM; 0.91% of 190,000 active; AID 871; U3A cells, IL-6 STAT3-luciferase reporter, luminescence; 100% = signal with IL-6 EC80 alone;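 active means activation above the screen-wide mean of compound activation plus 3 SD, cut at about 130% in these data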;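 further: 0% = background luminescence of wells with medium and substrate only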
#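 Detection: reporter luminescence signal / Assay system: STAT1-lacking human U3A cells, STAT3 luciferase reporter / Incubation: compound pre-incubation 1 h before IL-6, then 6 h stimulation at 37 °C / Control set: IL-6-only high control / Read-out: % activation relative to IL-6 control / Probe or stimulus: Interleukin-6, 33 ng/mL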
# thrombin 1536: blocks human thrombin protease activity. P00734. alpha-thrombin, Boc-VPR-AMC fluorogenic substrate cleavage. inhibition, % at 5 µM. 0.26% of 220,000 active;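 active means inhibition at or above 40%; inactive means inhibition below 40%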;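 further: 0% = enzyme with no compound and 100% = wells without enzyme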
#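 Material: human alpha-thrombin protein; Also added: Boc-VPR-AMC substrate, 15 µM final; Timing: enzyme reaction carried out at room temperature; Signal: fluorescence, ex 355 nm, em 460 nm; Measure: % inhibition of thrombin; Controls: enzyme without compound as high, wells lacking enzyme as low.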
# KLK5 inh: inhibitors of human kallikrein 5. 0.59% of 210,000 active. inhibition, % at 5 µM. Q9Y337. recombinant hK5, fluorogenic AMC substrate cleavage;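 active means inhibition of 40% or more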;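 further: 0% = enzyme controls without compound and 100% = no-enzyme blanks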
# FXIIa inh 1536: factor XIIa (human) inhibition | AID 800 | purified FXIIa, Boc-QGR-AMC fluorogenic substrate, 2 h | 0.3% of 220,000 active | P00748 | inhibition, % at 5 µM; in the data active means inhibition above about 40%;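 further: 0% = enzyme with no compound and 100% = blank without enzyme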
# Target sequence (P00748 20-372 limits assumed): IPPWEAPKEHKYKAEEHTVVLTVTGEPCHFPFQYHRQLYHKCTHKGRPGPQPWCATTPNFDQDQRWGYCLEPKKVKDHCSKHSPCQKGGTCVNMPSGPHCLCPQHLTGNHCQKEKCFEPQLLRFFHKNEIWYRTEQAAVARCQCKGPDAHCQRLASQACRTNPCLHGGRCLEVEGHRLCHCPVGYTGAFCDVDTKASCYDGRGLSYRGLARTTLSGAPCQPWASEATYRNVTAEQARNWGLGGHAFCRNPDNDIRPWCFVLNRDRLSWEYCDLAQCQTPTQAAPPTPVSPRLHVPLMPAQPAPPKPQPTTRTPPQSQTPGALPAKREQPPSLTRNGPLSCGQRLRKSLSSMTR
# Target sequence (P00748 373-615 limits assumed): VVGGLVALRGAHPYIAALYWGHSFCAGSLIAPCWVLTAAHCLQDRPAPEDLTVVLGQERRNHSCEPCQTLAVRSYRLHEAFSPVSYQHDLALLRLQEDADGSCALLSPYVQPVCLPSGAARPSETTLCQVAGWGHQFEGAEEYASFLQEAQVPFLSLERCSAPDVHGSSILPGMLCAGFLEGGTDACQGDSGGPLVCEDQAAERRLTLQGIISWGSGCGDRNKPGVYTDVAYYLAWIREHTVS
# FXIa inh: blocks human coagulation factor XIa protease activity; P03951; purified FXIa, Boc-Glu-Ala-Arg-AMC fluorogenic substrate; inhibition, % at 5 µM; 0.14% of 220,000 active; AID 798;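 active means inhibition of at least 40%; inactive means inhibition below 40%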;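 further: fluorescence of freed AMC excited at 355 nm; 0% = enzyme without compound and 100% = no enzyme blank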
# AHR act: activates the human aryl hydrocarbon receptor | AHR-responsive luciferase reporter cells, luminescence | P35869 | AID 2796 | 2.5% of 320,000 active | activation, % at 5 µM; in the data active means activation above about 47%;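 further: 0% = vehicle wells and 100% = reference agonist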
# * marks the source's active call; other numbers are inactive results; nt = no result given. Hits are enriched below; roughly 3.5% of the tested compounds scored in any of these assays.
SMILES,STAT3 activator,thrombin 1536,KLK5 inh,FXIIa inh 1536,FXIa inh,AHR act
Cc1ccc(C)c(SCC(=O)OCC(=O)Nc2ccc(S(=O)(=O)N3CCOCC3)cc2)c1,101,50*,-4,10,5,1
Cc1nonc1C(=O)N/N=C/c1cc2c(cc1Br)OCO2,133*,-10,3,11,5,26
O=C(Nc1ncc2c(n1)-c1ccccc1CC2)c1ccccc1,94,0,18,11,-3,20
Cc1cc(SCC(=O)NCC2CCCO2)nc2ccccc12 (stereo unspecified),nt,nt,nt,nt,nt,24
CN=C1CC(C)(C)CC(=O)/C1=C(/O)CCCN1C(=O)c2ccccc2C1=O,99,1,-10,3,-4,-1
Cc1ccc(OCCn2c(=O)n(C)c3ccccc32)cc1,99,1,-3,4,-3,21
O=C(Nc1nc2ccccc2s1)c1cc(-c2ccco2)nc2ccccc12,103,7,6,15,6,56*
Cc1c(NS(C)(=O)=O)cccc1-c1nc2cccnc2s1,nt,-1,1,8,2,7
CCCN(CC(=O)Nc1ccccc1OC)C(=O)c1ccc(=O)[nH]c1,nt,nt,nt,nt,nt,6
CC(OC(=O)CCCN=C1NS(=O)(=O)c2ccccc21)C(=O)N(C)c1ccccc1 (stereo unspecified),nt,nt,nt,nt,nt,7
COCCn1c(SCC(=O)Nc2nc3ccccc3s2)nnc1-c1ccoc1C,100,-4,-7,15,7,17
O=S(=O)(c1ccccc1)N1c2cc(Cl)ccc2Oc2nc3ccccc3nc21,109,2,-5,1,5,74*
CS(=O)(=O)c1ccccc1C(=O)Nc1cc(Cl)ccc1-n1cncn1,nt,nt,nt,nt,nt,4
COc1ccc(NC(=O)c2ccc3c(c2)NC(=O)CO3)cc1OC,100,9,-2,3,-3,12
Cc1nn(-c2ccccc2)c2[nH]c(=O)cc(C(F)(F)F)c12,nt,nt,nt,nt,nt,18
C=CCn1c(SCC(=O)NC(=O)c2cccc([N+](=O)[O-])c2)nnc1-c1ccccc1,101,2,-8,15,6,2
COc1ccc(OC)c2sc(NC(=O)c3ccc(Cl)s3)nc12,92,0,4,12,4,30
O=[N+]([O-])c1cccc(/C(=N/N=C/c2ccccc2Br)C23CN4CN(CN(C4)C2)C3)c1,89,-3,9,7,-3,67*
C=CCn1cc(/C=N/Nc2nc3ccccc3[nH]2)c2ccccc21,115,-2,-6,4,1,146*
COc1cccc(-c2cc3nc(-c4ccccc4)cc(N4CCCC(O)C4)n3n2)c1 (stereo unspecified),87,-15,-2,4,-4,74*
Cc1ccc(COc2coc(CO)cc2=O)cc1,108,1,3,-8,-5,3
CC(C)CCn1cnc2c([nH]c3cccc(Cl)c32)c1=O,96,4,-6,15,-5,60*
C/C(=N\Nc1ccc([N+](=O)[O-])cc1)c1ccc(-n2nncc2C)cc1,98,0,-10,9,-5,50*
COCCNC(=S)NN=C1CCCCCC1,97,47*,41*,54*,34,nt
COc1ccc(C/C(C)=N\NC(=O)c2c[nH]c3ccccc23)cc1OC,nt,-5,-1,2,-4,53*
SMILES,STAT3 activator,thrombin 1536,KLK5 inh,FXIIa inh 1536,FXIa inh,AHR act
CCN(CC)c1ccc(/C=N/Nc2nc3ccccc3[nH]2)cc1,125,-1,-103,3,-5,nt
O=C(NCc1ccco1)c1cc2nc(-c3ccc4c(c3)OCO4)cc(C(F)(F)F)n2n1,87,-3,11,2,-3,63*
COc1ccc(N=C(C)C2=C(O)c3ccccc3C2=O)cc1,74,3,-18,13,6,-2
Cc1cccc(OCCn2c(-c3ccco3)nc3ccccc32)c1,94,18,48*,22,-6,12
O=C(CN(Cc1ccccc1Cl)C(=O)c1ccc(CN2CCOCC2)o1)NCC1CCCO1 (stereo unspecified),102,1,-14,-6,-14,-3
O=S(=O)(c1ccccc1)[C@@]1(c2ccc(Br)cc2)C[C@@H]2ON=C(c3ccccc3)[C@@H]2C1,nt,nt,nt,nt,nt,-3
CN1C(=O)C2(N=c3ccccc3=N2)c2ccccc21,129,2,-15,16,2,51*
C#CCOC(=O)CCCC(=O)NCCCCCCCC,96,-6,nt,16,7,1
Brc1ccc(N=C/C=C/C=C/Nc2ccc(Br)cc2)cc1,106,34,7,20,10,8
CC(=O)Nc1cccc(C(=O)N/N=C/c2c[nH]c3ccccc23)c1,nt,nt,nt,nt,nt,76*
Cc1cc(NC(=O)c2c(Cl)c(C)nn2C)no1,92,3,2,-1,3,12
Cc1ccc(OCC(=O)Nc2cccnc2Cl)cc1C,nt,nt,nt,nt,nt,-1
Fc1ccc(C2c3[nH]c4ccccc4c3CCN2Cc2ccoc2)cc1 (stereo unspecified),115,-3,nt,6,-3,51*
CCOC(=O)c1c(C)[nH]c(C)c1S(=O)(=O)N(C)CC(=O)Nc1ccc(C)cn1,nt,nt,nt,nt,nt,6
COC(=O)/C(=C\c1c[nH]c2ccccc12)NC(C)=O,107,-3,1,9,4,7
Cc1c(Br)c([N+](=O)[O-])nn1CC(=O)N1CCc2ccccc2C1,106,-8,-14,3,-2,5
C=CCn1c(=N)c(C(=O)NCCCOC)cc2c(=O)n3cccc(C)c3nc21,105,-16,-357,-121,-22,6
COc1ccc(CCn2c(C)cc(C(=O)CCl)c2C)cc1OC,100,nt,24,103*,30,-2
O=C(NNC(=S)Nc1ccc(F)cc1)c1ccccc1OC(F)F,104,-9,-240,3,5,92*
COc1ccccc1CNC(=O)C/C(C)=N/NC(=O)Cc1ccc(OC)c(OC)c1,105,-7,-10,-4,-7,7
COc1ccccc1/C=C/C(=O)NC(=S)NCC1CCCO1 (stereo unspecified),92,-2,-4,8,0,69*
O=C1c2ccccc2NC(c2ccc3c(c2)OCCO3)N1c1ccc2c(c1)OCCO2 (stereo unspecified),85,9,-23,12,-7,2
Cc1ccc(C(=O)NCC(=O)OC(C)C(=O)Nc2ccc(N3CCOCC3)cc2)s1 (stereo unspecified),nt,5,77*,82*,44*,3
COc1cc(-c2nnc(COC(=O)c3c4c(nc5ccccc35)CCCC4)o2)cc(OC)c1OC,96,3,-20,9,1,nt
Cc1ccc(S(=O)(=O)CCC(=O)Nc2nnc(-c3ccc(F)cc3)o2)cc1,nt,nt,nt,nt,nt,-1
CCOc1ccc(S(=O)(=O)N2CCCCC2)cc1NC(=O)CN1C(=O)NC(C)(c2ccc(C)cc2)C1=O (stereo unspecified),nt,nt,nt,nt,nt,5
CCCN1CCN(C(=O)c2oc3ccccc3c2NC(=O)C2CC2)CC1,nt,nt,nt,nt,nt,-2
Cc1cc2cc(CNC(=O)NC3CCCCC3)ccc2[nH]1,102,3,-3,-1,-5,57*
Cc1c(C(=O)O)oc2c1ccc1ccccc12,105,4,-18,17,6,11
